Measured values from ChEMBL document CHEMBL1156597, “Structure-activity relationship of kahalalide F synthetic analogues” (J Med Chem, 2008).

Legend:
[1] = test system: SK-BR-3; assay: Cytotoxicity against human SKBR3 cells after 48 hrs by SRB assay; assay type: functional; conditions: SK-BR-3, 48 h; for CC50: read-out: LC50 (the source's name)
Procedure, shortened: (§1)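 Cells grown in RPMI 1640 with 10% FBS and penicillin/streptomycin at 37 °C and 5% CO₂, trypsinized, then seeded at 5 × 10³/well. After 18 h drug-free attachment, samples in DMSO/EtOH/PBS (0.5:0.5:99) were added for 48 h continuous exposure. Cells were fixed with cold TCA (1 h, 4 °C) and stained with SRB (10 min). Tris-solubilized stain read at 490 nm. Triplicate wells, mean ± SD; GI₅₀ derived.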

[2] = Cytotoxicity against human IGROV-ET cells after 48 hrs by SRB assay; assay type: functional; conditions: for CC50: read-out: LC50 (the source's name); procedure, shortened: as §1
[3] = test system: DU-145; assay: Cytotoxicity against human DU145 cells after 48 hrs by SRB assay; assay type: functional, cell-based; conditions: Homo sapiens, DU-145, 48 h; for CC50: read-out: LC50 (the source's name); procedure, shortened: as §1
[4] = test system: LoVo; assay: Cytotoxicity against human doxorubicin resistant LoVo cells after 48 hrs by SRB assay; assay type: functional; conditions: for CC50: read-out: LC50 (the source's name); procedure, shortened: as §1
[5] = test system: SK-MEL-28; assay: Cytotoxicity against human SK-MEL-28 cells after 48 hrs by SRB assay; assay type: functional, cell-based; conditions: Homo sapiens, SK-MEL-28, 48 h; for CC50: read-out: LC50 (the source's name); procedure, shortened: as §1
[6] = test system: A549; assay: Cytotoxicity against human A549 cells after 48 hrs by SRB assay; assay type: functional, cell-based; conditions: Homo sapiens, A549, 48 h; procedure, shortened: as §1
[7] = test system: PANC-1; assay: Cytotoxicity against human PANC1 cells after 48 hrs by SRB assay; assay type: functional; conditions: PANC-1, 48 h; for CC50: read-out: LC50 (the source's name); procedure, shortened: as §1
[8] = test system: HT-29; assay: Cytotoxicity against human HT29 cells after 48 hrs by SRB assay; assay type: functional, cell-based; conditions: Homo sapiens, HT-29, 48 h; for CC50: read-out: LC50 (the source's name); procedure, shortened: as §1
[9] = test system: HeLa; assay: Cytotoxicity against human HeLa cells after 48 hrs by SRB assay; assay type: functional; conditions: for CC50: read-out: LC50 (the source's name); procedure, shortened: as §1
[10] = Cytotoxicity against human HeLa-APL cells after 48 hrs by SRB assay; assay type: functional; procedure, shortened: as §1
[11] = Cytotoxicity against human IGROV cells after 48 hrs by SRB assay; assay type: functional; conditions: for CC50: read-out: LC50 (the source's name); procedure, shortened: as §1
[12] = test system: LoVo; assay: Cytotoxicity against human LoVo cells after 48 hrs by SRB assay; assay type: functional; conditions: for CC50: read-out: LC50 (the source's name)
[13] = test system: K562; assay: Cytotoxicity against human K562 cells after 48 hrs by SRB assay; assay type: functional; conditions: K562, 48 h; for CC50: read-out: LC50 (the source's name); procedure, shortened: as §1

SMILES	CC50 [1]	GI50 ([2]; read-out: GI50)	CC50 [2]	GI50 ([3]; read-out: GI50)	CC50 [3]	GI50 [4]	TGI [4]	CC50 [4]	GI50 ([5]; read-out: GI50)	CC50 [5]	LC50 [6]	GI50 ([6]; read-out: GI50)	CC50 [7]	CC50 [8]	GI50 [9]	TGI [9]	CC50 [9]	GI50 [10]	LC50 (concentration giving 50% net cell kill) [10]	TGI [10]	also measured
C/C=C1\NC(=O)[C@H](Cc2cccs2)NC(=O)[C@@H](C(C)C)NC(=O)[C@@H]([C@H](C)CC)NC(=O)[C@H](NC(=O)[C@H](NC(=O)[C@H](CCCN)NC(=O)[C@H]2CCCN2C(=O)[C@H](NC(=O)[C@@H](NC(=O)[C@@H](NC(=O)[C@H](NC(=O)CC[C@@H](C)CC)C(C)C)[C@@H](C)O)C(C)C)C(C)C)[C@H](C)CC)[C@H](C)OC(=O)[C@H](C(C)C)NC1=O	110 nM	1710 nM	505 nM	1380 nM	1070 nM	390 nM	391 nM	393 nM	1580 nM	1290 nM	1210 nM	1760 nM	2010 nM	657 nM	1590 nM	1290 nM	1070 nM	1770 nM	1130 nM	1420 nM	GI50 [2]: 855 nM; TGI [3]: 1210 nM; TGI [5]: 1430 nM; TGI [6]: 1450 nM; GI50 [8]: 1290 nM; TGI [8]: 1020 nM; CC50 [11]: 676 nM; GI50 [12]: 751 nM; TGI [12]: 1190 nM; CC50 [12]: 1930 nM; GI50 [13]: 4920 nM; TGI [13]: 4290 nM; CC50 [13]: 2690 nM
C/C=C1\NC(=O)[C@H](Cc2ccccc2)N(C)C(=O)[C@@H](C(C)C)NC(=O)[C@@H]([C@H](C)CC)NC(=O)[C@H](NC(=O)[C@H](NC(=O)[C@H](CCCN)NC(=O)[C@H]2CCCN2C(=O)[C@H](NC(=O)[C@@H](NC(=O)[C@@H](NC(=O)[C@H](NC(=O)CC[C@@H](C)CC)C(C)C)[C@@H](C)O)C(C)C)C(C)C)[C@H](C)CC)[C@H](C)OC(=O)[C@H](C(C)C)NC1=O	76.8 nM	999 nM	451 nM	1230 nM	1030 nM	318 nM	311 nM	305 nM	1350 nM	1190 nM	999 nM	1300 nM	2000 nM	220 nM	528 nM	766 nM	781 nM	1110 nM	936 nM	1020 nM	TGI [1]: 286 nM; GI50 ([1]; read-out: GI50): 324 nM; GI50 [2]: 642 nM; TGI [3]: 1130 nM; TGI [5]: 1270 nM; TGI [6]: 1130 nM; GI50 [7]: 1920 nM; TGI [7]: 2100 nM; GI50 [8]: 274 nM; TGI [8]: 236 nM; GI50 [11]: 596 nM; GI50 ([11]; read-out: GI50): 862 nM; CC50 [11]: 493 nM; GI50 [12]: 386 nM; TGI [12]: 431 nM; CC50 [12]: 486 nM; GI50 [13]: 2140 nM; TGI [13]: 1730 nM; CC50 [13]: 1410 nM
C/C=C1\NC(=O)[C@H](Cc2ccc(Cl)cc2)NC(=O)[C@@H](C(C)C)NC(=O)[C@@H]([C@H](C)CC)NC(=O)[C@H](NC(=O)[C@H](NC(=O)[C@H](CCCN)NC(=O)[C@H]2CCCN2C(=O)[C@H](NC(=O)[C@@H](NC(=O)[C@@H](NC(=O)[C@H](NC(=O)CCCC(C)C)C(C)C)[C@@H](C)O)C(C)C)C(C)C)[C@H](C)CC)[C@H](C)OC(=O)[C@H](C(C)C)NC1=O	206 nM	86.2 nM	175 nM	112 nM	388 nM	57.1 nM	44.9 nM	340 nM	214 nM	931 nM	934 nM	227 nM	1700 nM	143 nM	193 nM	184 nM	362 nM	215 nM	286 nM	186 nM	GI50 [1]: 38.6 nM; GI50 ([1]; read-out: GI50): 39.7 nM; GI50 [2]: 122 nM; GI50 [3]: 189 nM; GI50 [5]: 393 nM; GI50 [6]: 473 nM; GI50 [7]: 1140 nM; TGI [7]: 1700 nM; GI50 [8]: 36.5 nM; TGI [8]: 73.5 nM; GI50 [11]: 62.9 nM; GI50 ([11]; read-out: GI50): 46.3 nM; CC50 [11]: 112 nM; GI50 [12]: 21.6 nM; TGI [12]: 55 nM; CC50 [12]: 83.8 nM; GI50 [13]: 696 nM; TGI [13]: 1090 nM; CC50 [13]: 1690 nM
C/C=C1\NC(=O)[C@H](Cc2ccc(OC)cc2)NC(=O)[C@@H](C(C)C)NC(=O)[C@@H]([C@H](C)CC)NC(=O)[C@H](NC(=O)[C@H](NC(=O)[C@H](CCCN)NC(=O)[C@H]2CCCN2C(=O)[C@H](NC(=O)[C@@H](NC(=O)[C@@H](NC(=O)[C@H](NC(=O)CC[C@@H](C)CC)C(C)C)[C@@H](C)O)C(C)C)C(C)C)[C@H](C)CC)[C@H](C)OC(=O)[C@H](C(C)C)NC1=O	824 nM	295 nM	465 nM	858 nM	1060 nM	237 nM	214 nM	79.2 nM	1190 nM	1280 nM	6420 nM	526 nM	1990 nM	45.4 nM	766 nM	848 nM	943 nM	1010 nM	1220 nM	1160 nM	TGI [1]: 284 nM; GI50 ([1]; read-out: GI50): 283 nM; GI50 [2]: 384 nM; GI50 [3]: 947 nM; TGI [5]: 1230 nM; GI50 [6]: 557 nM; GI50 [7]: 3120 nM; TGI [7]: 4340 nM; GI50 [11]: 502 nM; GI50 ([11]; read-out: GI50): 442 nM; CC50 [11]: 581 nM; GI50 [12]: 320 nM; TGI [12]: 285 nM; CC50 [12]: 106 nM; CC50 [13]: 1890 nM
C/C=C1\NC(=O)[C@H](Cc2ccc3ccccc3c2)NC(=O)[C@@H](C(C)C)NC(=O)[C@@H]([C@H](C)CC)NC(=O)[C@H](NC(=O)[C@H](NC(=O)[C@H](CCCN)NC(=O)[C@H]2CCCN2C(=O)[C@H](NC(=O)[C@@H](NC(=O)[C@@H](NC(=O)[C@H](NC(=O)CCCC(C)C)C(C)C)[C@@H](C)O)C(C)C)C(C)C)[C@H](C)CC)[C@H](C)OC(=O)[C@H](C(C)C)NC1=O	32.7 nM	46.4 nM	120 nM	50.9 nM	224 nM	29.5 nM	29 nM	148 nM	135 nM	339 nM	343 nM	110 nM	1370 nM	60.9 nM	71.6 nM	94.6 nM	220 nM	77.5 nM	205 nM	91.7 nM	GI50 [1]: 18.8 nM; GI50 ([1]; read-out: GI50): 21.7 nM; TGI [2]: 60.4 nM; GI50 [3]: 116 nM; GI50 [5]: 213 nM; GI50 [6]: 194 nM; GI50 [7]: 606 nM; TGI [7]: 909 nM; GI50 [8]: 37.9 nM; TGI [8]: 39.1 nM; GI50 [11]: 37.2 nM; GI50 ([11]; read-out: GI50): 27.3 nM; CC50 [11]: 44.3 nM; TGI [12]: 22.9 nM; CC50 [12]: 34.4 nM; GI50 [13]: 287 nM; TGI [13]: 679 nM; CC50 [13]: 1320 nM
